How the values were obtained:
Rattus norvegicus [1] = organism: Rattus norvegicus; assay: Maximal relaxing effect of compound in isolated rat aortic rings precontracted with 1 uM phenylephrine at 100 uM concentration; assay type: functional, Aorta
Summary of the method: (§1)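 Thoracic aorta of adult male Wistar rats cut into 2 mm rings, one with intact and one with mechanically removed endothelium. Superfused 1 mL/min with modified Tyrode-type buffer, 37 °C, pH 7.44, carbogen; basal tension 2 g, isometric force. Endothelium checked with 1 µM carbachol against 1 µM phenylephrine. Compounds added 30 min after perfusion, on phenylephrine tone; some rings pretreated with 300 µM L-NAME. Mean ± SEM.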

Homo sapiens [2] = organism: Homo sapiens; assay: In vitro inhibitory concentration against thrombin-induced platelet aggregation in human platelet-rich plasma in presence of thrombin at 0.25 IU/mL; assay type: functional
Summary of the method: (§2)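 Healthy drug-free donors' venous blood centrifuged 800 rpm 8 min RT; PRP diluted with PPP to 2 × 10⁸ platelets/mL, one donor per series. PRP stirred (1100 rpm) with compound 0.05-1 mM ≥4 min, then bovine thrombin added at 37 °C; light transmittance recorded 4 min, PPP = 100%, PRP = 0%. Studies finished within 1 h of collection.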

Homo sapiens [3] = organism: Homo sapiens; assay: In vitro inhibitory concentration against thrombin-induced platelet aggregation in human platelet-rich plasma in presence of thrombin at 0.20 IU/mL; assay type: functional; summary of the method: as §2
Homo sapiens [4] = organism: Homo sapiens; assay: In vitro inhibitory concentration against thrombin-induced platelet aggregation in human platelet-rich plasma in presence of thrombin at 0.30 IU/mL; assay type: functional; summary of the method: as §2
[5] = Relative potency (REC) is the ratio of concentration of compound to the concentration of SFLLR-NH2 for producing equal relaxing effect on the isolated rat aortic rings; assay type: functional, Aorta
Rattus norvegicus [6] = organism: Rattus norvegicus; assay: Reduction of maximal relaxing response in isolated rat aortic rings precontracted with Nomega-nitro-L-arginine (L-NAME) at 0.1-100 uM concentration; Range is 17-18%; assay type: functional, Aorta; summary of the method: as §1
Rattus norvegicus [7] = organism: Rattus norvegicus; assay: Maximal relaxing effect in isolated rat aortic rings without endothelium precontracted with 1 uM phenylephrine at 0.1-100 uM concentration; Range is 2.3-14%; assay type: functional, Aorta; summary of the method: as §1
Rattus norvegicus [8] = organism: Rattus norvegicus; assay: Maximal relaxing effect in isolated rat aortic rings with endothelium precontracted with 1 uM phenylephrine at 0.1-100 uM concentration; Range is 1.3-42.7%; assay type: functional, Aorta; summary of the method: as §1
Rattus norvegicus [9] = organism: Rattus norvegicus; assay: Relaxing effect dependent on nitric oxide in isolated rat aortic rings at 0.1-100 uM compound concentration; Range is 0-25%; assay type: functional, Aorta; summary of the method: as §1
Rattus norvegicus [10] = organism: Rattus norvegicus; assay: Maximal relaxing effect in isolated rat aortic rings with endothelium precontracted with 1 uM phenylephrine at 0.1-100 uM concentration; Range is 1.8-40.7%; assay type: functional, Aorta; summary of the method: as §1
Rattus norvegicus [11] = organism: Rattus norvegicus; assay: Contraction in isolated rat aortic rings without endothelium at 10-100 uM concentration; Range is 2-3%; assay type: functional, Aorta; summary of the method: as §1
Rattus norvegicus [12] = organism: Rattus norvegicus; assay: Maximal relaxing effect of compound in isolated rat aortic rings precontracted phenylephrine at 100 uM concentration; assay type: functional, Aorta; summary of the method: as §1
Homo sapiens [13] = organism: Homo sapiens; assay: Inhibitory concentration against SFLLR-NH2 (2.5 uM) induced platelet aggregation in human platelet-rich plasma; assay type: functional, organism-based
Summary of the method: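 Human PRP (2 × 10⁸ platelets/mL, healthy donors) stirred with compound, then aggregation triggered by SFLLR-NH₂ 2.5 µM instead of thrombin; optical aggregometry read-out.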

IC50 (Homo sapiens [2]) [µM] | IC50 (Homo sapiens [3]) [µM] | IC50 (Homo sapiens [4]) [µM] | IC50 (Homo sapiens [13]) [µM] | SMILES | Max efficacy (Rattus norvegicus [1]) [%] | Relative potency [5] | Reduction (Rattus norvegicus [6]) [%] | Max efficacy (Rattus norvegicus [7]) [%] | Max efficacy (Rattus norvegicus [8]) [%] | Relaxation (Rattus norvegicus [9]) [%] | Max efficacy (Rattus norvegicus [10]) [%] | Contraction (Rattus norvegicus [11]) [%] | Max efficacy (Rattus norvegicus [12]) [%]
> 1000 | > 1000 | 870 | – | NC(N)=NCCCCCC(=O)NCC1CCN(C(=O)C(N)Cc2ccccc2)CC1 (stereo not given) | – | 13.6 | 18 | 14 | 42.7 | 25 | – | – | –
340 | 420 | 390 | – | NC(N)=NCCCCCC(=O)NC1CCN(C(=O)C(N)Cc2ccccc2)C1 (stereo not given) | – | 24 | – | – | – | – | 40.7 | 3 | –

Continued, molecule first:

SMILES | IC50 (Homo sapiens [2]) [µM] | IC50 (Homo sapiens [3]) [µM] | IC50 (Homo sapiens [4]) [µM] | IC50 (Homo sapiens [13]) [µM] | Max efficacy (Rattus norvegicus [1]) [%] | Relative potency [5] | Reduction (Rattus norvegicus [6]) [%] | Max efficacy (Rattus norvegicus [7]) [%] | Max efficacy (Rattus norvegicus [8]) [%] | Relaxation (Rattus norvegicus [9]) [%] | Max efficacy (Rattus norvegicus [10]) [%] | Contraction (Rattus norvegicus [11]) [%] | Max efficacy (Rattus norvegicus [12]) [%]
N=C(N)NCCCCCC(=O)NCC1CCN(C(=O)Cc2ccccc2)CC1 | > 250 | 140 | > 250 | – | 91.4 | 0.06 | – | – | – | – | – | – | –
N=C(N)NCCCCCC(=O)NC1CCN(C(=O)Cc2ccccc2)C1 (stereo not given) | 120 | 110 | 210 | – | – | 17.3 | – | – | – | – | – | – | 37.5
NC(N)=NCCCCCC(=O)N1CCN(C(=O)C(N)Cc2ccccc2)CC1 (stereo not given) | 90 | 120 | 240 | 370 | – | 38.2 | – | – | – | – | – | – | –
N=C(N)NCCCCCC(=O)N1CCN(C(=O)Cc2ccccc2)CC1 | 510 | 460 | 440 | 780 | 81 | 0.19 | – | – | – | – | – | – | –

Reference: ChEMBL document CHEMBL1148334, “Design and synthesis of novel biologically active thrombin receptor non-peptide mimetics based on the pharmacophoric cluster Phe/Arg/NH2 of the Ser42-Phe-Leu-Leu-Arg46 motif sequence: platelet aggregation and relaxant activities” (J Med Chem, 2004)
